{"source": "ChEMBL document CHEMBL4020718", "about": "“Trifluoromethyl arylamides with antileukemia effect and intracellular inhibitory activity over serine/arginine-rich protein kinases (SRPKs)” (Eur J Med Chem, 2017)", "key": {"[1]": {"test_system": "HL-60", "test": "Cytotoxicity against human HL60 cells assessed as reduction in cell viability up to 200 uM after 48 hrs by MTT assay", "format": "functional, cell-based", "summary_of_the_method": "(§1)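 Cells (7x10^4/well) in RPMI-1640 with 10% FBS, 37 °C, 5% CO2; exposed to compound dilutions 0–200 µM (medium with 10% FBS, 0.4% DMSO) for 48 h. MTT added, 3 h at 37 °C, formazan dissolved in DMSO, absorbance 540 nm. IC50 from concentration–response; means ± standard deviation of three independent experiments.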"}, "[2]": {"test_system": "Jurkat", "test": "Cytotoxicity against human Jurkat cells assessed as reduction in cell viability up to 200 uM after 48 hrs by MTT assay", "format": "functional, cell-based", "summary_of_the_method": "as §1"}, "[3]": {"test_system": "NALM-6", "test": "Cytotoxicity against human NALM6 cells assessed as reduction in cell viability up to 200 uM after 48 hrs by MTT assay", "format": "functional, cell-based", "summary_of_the_method": "as §1"}, "[4]": {"test_system": "NALM-6", "test": "Synergistic cytotoxicity against human NALM6 cells assessed as reduction in cell viability by measuring combination index at 8.9 uM after 48 hrs in presence of 0.5 nM vincristine by MTT assay", "format": "functional"}, "[5]": {"test_system": "NALM-6", "test": "Synergistic cytotoxicity against human NALM6 cells assessed as reduction in cell viability by measuring combination index at 17.9 uM after 48 hrs in presence of 1 nM vincristine by MTT assay", "format": "functional"}, "[6]": {"test_system": "NALM-6", "test": "Induction of autophagy in human NALM6 cells at 20 uM after 24 hrs by acridin orange staining based fluorescence microscopy", "format": "functional, cell-based", "summary_of_the_method": "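Nalm6 (7x10^4/well) exposed 24 h to 20 µM or 0.4% DMSO, washed in PBS, stained with 1 µM acridine orange at 37 °C for 15 min, washed, resuspended in PBS; autophagosomes (red fluorescence) viewed by fluorescence microscopy; three experiments.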"}, "[7]": {"test_system": "PBMC", "test": "Cytotoxicity against PHA-stimulated human PBMC assessed as reduction in cell viability at 25 uM after 48 hrs by MTT assay", "format": "cell-based", "summary_of_the_method": "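Primary peripheral blood mononuclear cells seeded 1x10^5/well in complete RPMI; treated with 25 µM for 48 h. Viability by MTT (3 h, 37 °C, DMSO solubilization, 540 nm), vehicle taken as 100% viability; triplicate experiments, means ± standard deviation.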"}, "[8]": {"test_system": "NALM-6", "test": "Induction of apoptosis in human NALM6 cells assessed as viable cells at 20 uM after 12 hrs by Annexin-V/FITC propidium iodide staining based flow cytometric analysis (reference value: 92.11%)", "format": "functional", "conditions": "NALM-6, 12 h, read-out: Activity"}, "[9]": {"test_system": "NALM-6", "test": "Induction of apoptosis in human NALM6 cells assessed as early apoptotic cells at 20 uM after 12 hrs by Annexin-V/FITC propidium iodide staining based flow cytometric analysis (reference value: 7.40%)", "format": "functional"}, "[10]": {"test_system": "NALM-6", "test": "Induction of apoptosis in human NALM6 cells assessed as late apoptotic cells at 20 uM after 12 hrs by Annexin-V/FITC propidium iodide staining based flow cytometric analysis (reference value: 0.45%)", "format": "functional"}, "[11]": {"test_system": "NALM-6", "test": "Induction of apoptosis in human NALM6 cells assessed as necrotic cells at 20 uM after 12 hrs by Annexin-V/FITC propidium iodide staining based flow cytometric analysis (reference value: 0.04%)", "format": "functional"}, "[12]": {"test_system": "NALM-6", "test": "Induction of apoptosis in human NALM6 cells assessed as viable cells at 20 uM after 24 hrs by Annexin-V/FITC propidium iodide staining based flow cytometric analysis (reference value: 90.10%)", "format": "functional", "conditions": "NALM-6, 24 h, read-out: Activity"}, "[13]": {"test_system": "NALM-6", "test": "Induction of apoptosis in human NALM6 cells assessed as early apoptotic cells at 20 uM after 24 hrs by Annexin-V/FITC propidium iodide staining based flow cytometric analysis (reference value: 8.22%)", "format": "functional"}, "[14]": {"test_system": "NALM-6", "test": "Induction of apoptosis in human NALM6 cells assessed as late apoptotic cells at 20 uM after 24 hrs by Annexin-V/FITC propidium iodide staining based flow cytometric analysis (reference value: 1.68%)", "format": "functional"}, "[15]": {"test_system": "NALM-6", "test": "Induction of apoptosis in human NALM6 cells assessed as necrotic cells at 20 uM after 24 hrs by Annexin-V/FITC propidium iodide staining based flow cytometric analysis (reference value: 0%)", "format": "functional"}, "[16]": {"test_system": "HL-60", "test": "Antiproliferative activity against human HL60 cells at 20 uM by trypan blue dye exclusion assay", "format": "functional, cell-based", "conditions": "TDE = time-dependent effect", "summary_of_the_method": "(§2)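 Nalm6 at 1x10^4 or HL60 at 1.5x10^4 cells per well exposed to 20 µM; DMSO (0.4% v/v) as control. Viable cells counted by trypan blue exclusion on a hemocytometer at 0, 24, 48, 72 and 96 h; growth inhibition relative to control.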"}, "[17]": {"test_system": "NALM-6", "test": "Antiproliferative activity against human NALM6 cells at 20 uM by trypan blue dye exclusion assay", "format": "functional, cell-based", "conditions": "TDE = time-dependent effect", "summary_of_the_method": "as §2"}, "[18]": {"test_system": "HL-60", "test": "Cytotoxicity against human HL60 cells assessed as cell growth inhibition at 20 uM after 96 hrs by trypan blue dye exclusion assay relative to control", "format": "functional", "conditions": "HL-60, 96 h, read-out: GI", "summary_of_the_method": "as §2"}, "[19]": {"test_system": "NALM-6", "test": "Cytotoxicity against human NALM6 cells assessed as cell growth inhibition at 20 uM after 96 hrs by trypan blue dye exclusion assay relative to control", "format": "functional", "conditions": "NALM-6, 96 h, read-out: GI", "summary_of_the_method": "as §2"}, "[20]": {"test_system": "NALM-6", "test": "Effect on actin expression level in human NALM6 cells at 20 uM after 24 hrs by qRT-PCR analysis", "format": "ADME, cell-based", "conditions": "nalm-6, 24 h"}, "[21]": {"test_system": "NALM-6", "test": "Effect on SRPK1 expression level in human NALM6 cells at 20 uM after 24 hrs by Western blot analysis", "format": "functional, cell-based", "summary_of_the_method": "(§3)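 Nalm6 treated 24 h at 20 µM (DMSO vehicle control), lysed at 2x10^7 cells/mL in PBS with 1% NP40, 1 mM EDTA, 150 mM NaCl, 10 mM Tris pH 7.4 plus protease/phosphatase inhibitors; on ice 10 min, sonicated, spun 15000 xg; SDS-PAGE, PVDF, milk block overnight, primary and secondary antibody 2 h each; representative of three.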"}, "[22]": {"test_system": "NALM-6", "test": "Effect on SRPK2 expression level in human NALM6 cells at 20 uM after 24 hrs by Western blot analysis", "format": "functional, cell-based", "summary_of_the_method": "as §3"}, "[23]": {"test_system": "NALM-6", "test": "Effect on actin expression level in human NALM6 cells at 20 uM after 24 hrs by Western blot analysis", "format": "ADME, cell-based", "conditions": "nalm-6, 24 h", "summary_of_the_method": "as §3"}, "[24]": {"conditions": "Homo sapiens, HL-60, 48 h, read-out: IC50"}, "[25]": {"conditions": "Homo sapiens, Jurkat, 48 h, read-out: IC50"}, "[26]": {"conditions": "Homo sapiens, NALM-6, 48 h, read-out: IC50"}}, "note": "The source made the active and inactive calls. The calls are words filed in the database; no cut-off is given here.", "data": [{"smiles": "O=C(Nc1cc(C(F)(F)F)ccc1NC1CCCCC1)c1ccncc1", "values": [{"measurement": "IC50", "setting": "[1]; [24]", "result": 59.2, "unit": "µM"}, {"measurement": "IC50", "setting": "[2]; [25]", "result": 80.9, "unit": "µM"}, {"measurement": "IC50", "setting": "[3]; [26]", "result": 59, "unit": "µM"}]}, {"smiles": "O=C(Nc1cc(C(F)(F)F)ccc1Nc1ccc(Br)cc1)c1ccncc1", "values": [{"measurement": "IC50", "setting": "[1]; hl-60", "result": "Not Active"}, {"measurement": "IC50", "setting": "[2]; jurkat", "result": "Not Active"}, {"measurement": "IC50", "setting": "[3]; [26]", "result": 51.9, "unit": "µM"}]}, {"smiles": "O=C(Nc1cc(C(F)(F)F)ccc1N1CCCC1)c1ccncc1", "values": [{"measurement": "IC50", "setting": "[1]; hl-60", "result": "Not Active"}, {"measurement": "IC50", "setting": "[2]; jurkat", "result": "Not Active"}, {"measurement": "IC50", "setting": "[3]; nalm-6", "result": "Not Active"}]}, {"smiles": "O=C(Nc1cc(C(F)(F)F)ccc1NC1CCCCC1)c1ccccc1", "values": [{"measurement": "IC50", "setting": "[1]; [24]", "result": 34.9, "unit": "µM"}, {"measurement": "IC50", "setting": "[2]; jurkat", "result": "Not Active"}, {"measurement": "IC50", "setting": "[3]; nalm-6", "result": "Not Active"}]}, {"smiles": "O=C(Nc1cc(C(F)(F)F)ccc1Nc1ccc(Br)cc1)c1cccnc1Cl", "values": [{"measurement": "CI", "setting": "[4]", "result": 0.57}, {"measurement": "CI", "setting": "[5]", "result": 1.02}, {"measurement": "Activity", "setting": "[6]", "result": "Active"}, {"measurement": "IC50", "setting": "[1]; [24]", "result": 14.2, "unit": "µM"}, {"measurement": "IC50", "setting": "[2]; [25]", "result": 20.6, "unit": "µM"}, {"measurement": "IC50", "setting": "[3]; [26]", "result": 35.7, "unit": "µM"}, {"measurement": "Activity", "setting": "[7]", "result": "Toxic"}, {"measurement": "viability at 20 µM", "setting": "[8]", "result": 87.9, "unit": "%"}, {"measurement": "Activity", "setting": "[9]", "result": 11.7, "unit": "%"}, {"measurement": "Activity", "setting": "[10]", "result": 0.52, "unit": "%"}, {"measurement": "Activity", "setting": "[11]", "result": 0, "unit": "%"}, {"measurement": "viability at 20 µM", "setting": "[12]", "result": 86.8, "unit": "%"}, {"measurement": "Activity", "setting": "[13]", "result": 11.91, "unit": "%"}, {"measurement": "Activity", "setting": "[14]", "result": 1.16, "unit": "%"}, {"measurement": "Activity", "setting": "[15]", "result": 0.07, "unit": "%"}, {"measurement": "Activity", "setting": "[16]", "result": "Tde"}, {"measurement": "Activity", "setting": "[17]", "result": "Tde"}, {"measurement": "inhibition of growth at 20 µM", "setting": "[18]", "result": 33, "unit": "%"}, {"measurement": "inhibition of growth at 20 µM", "setting": "[19]", "result": 37, "unit": "%"}, {"measurement": "Activity", "setting": "[20]", "result": "Non-Toxic"}, {"measurement": "Activity", "setting": "[21]", "result": "inactive"}, {"measurement": "Activity", "setting": "[22]", "result": "inactive"}, {"measurement": "Activity", "setting": "[23]", "result": "Non-Toxic"}]}, {"smiles": "CCN(CC)c1ccc(C(F)(F)F)cc1NC(=O)c1cccnc1Cl", "values": [{"measurement": "IC50", "setting": "[1]; [24]", "result": 84.1, "unit": "µM"}, {"measurement": "IC50", "setting": "[2]; [25]", "result": 88.4, "unit": "µM"}, {"measurement": "IC50", "setting": "[3]; nalm-6", "result": "Not Active"}]}, {"smiles": "O=C(Nc1cc(C(F)(F)F)ccc1N1CCOCC1)c1ccccc1", "values": [{"measurement": "IC50", "setting": "[1]; hl-60", "result": "Not Active"}, {"measurement": "IC50", "setting": "[2]; jurkat", "result": "Not Active"}, {"measurement": "IC50", "setting": "[3]; nalm-6", "result": "Not Active"}]}, {"smiles": "O=C(Nc1cc(C(F)(F)F)ccc1NC1CCCCC1)c1cccnc1", "values": [{"measurement": "IC50", "setting": "[1]; [24]", "result": 48.3, "unit": "µM"}, {"measurement": "IC50", "setting": "[2]; jurkat", "result": "Not Active"}, {"measurement": "IC50", "setting": "[3]; [26]", "result": 52.3, "unit": "µM"}]}, {"smiles": "O=C(Nc1cc(C(F)(F)F)ccc1N1CCCC1)c1cccnc1", "values": [{"measurement": "IC50", "setting": "[1]; hl-60", "result": "Not Active"}, {"measurement": "IC50", "setting": "[2]; jurkat", "result": "Not Active"}, {"measurement": "IC50", "setting": "[3]; nalm-6", "result": "Not Active"}]}, {"smiles": "O=C(Nc1cc(C(F)(F)F)ccc1N1CCCC1)c1ccccc1", "values": [{"measurement": "IC50", "setting": "[1]; hl-60", "result": "Not Active"}, {"measurement": "IC50", "setting": "[2]; jurkat", "result": "Not Active"}, {"measurement": "IC50", "setting": "[3]; nalm-6", "result": "Not Active"}]}, {"smiles": "O=C(Nc1cc(C(F)(F)F)ccc1N1CCOCC1)c1ccncc1", "values": [{"measurement": "IC50", "setting": "[1]; hl-60", "result": "Not Active"}, {"measurement": "IC50", "setting": "[2]; jurkat", "result": "Not Active"}, {"measurement": "IC50", "setting": "[3]; nalm-6", "result": "Not Active"}]}]}
